BindingDB's records for doi:10.1021/jm060539t (Biogen Idec, 2006)
pKi: −log10 of the molar value.

Assays:
Adenosine receptor A3 = molecular target: T1, Adenosine receptor A3 (Homo sapiens, UniProt P0DMS8); assay: Displacement of [125I]ABA from human adenosine A3 receptor
T1 sequence (P0DMS8 whole entry): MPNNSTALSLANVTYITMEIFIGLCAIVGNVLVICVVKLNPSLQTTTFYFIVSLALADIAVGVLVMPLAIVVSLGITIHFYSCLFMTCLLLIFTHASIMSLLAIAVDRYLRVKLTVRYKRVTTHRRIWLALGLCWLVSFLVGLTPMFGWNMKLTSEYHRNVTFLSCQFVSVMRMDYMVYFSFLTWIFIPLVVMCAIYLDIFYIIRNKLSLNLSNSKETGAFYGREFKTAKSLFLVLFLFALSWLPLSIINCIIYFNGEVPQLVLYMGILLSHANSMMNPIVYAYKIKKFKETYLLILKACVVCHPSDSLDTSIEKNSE

Adenosine receptor A1 [1] = molecular target: T2, Adenosine receptor A1 (Homo sapiens, UniProt P30542); assay: Displacement of [125I]ABA from human adenosine A1 receptor
T2 sequence (P30542 whole entry): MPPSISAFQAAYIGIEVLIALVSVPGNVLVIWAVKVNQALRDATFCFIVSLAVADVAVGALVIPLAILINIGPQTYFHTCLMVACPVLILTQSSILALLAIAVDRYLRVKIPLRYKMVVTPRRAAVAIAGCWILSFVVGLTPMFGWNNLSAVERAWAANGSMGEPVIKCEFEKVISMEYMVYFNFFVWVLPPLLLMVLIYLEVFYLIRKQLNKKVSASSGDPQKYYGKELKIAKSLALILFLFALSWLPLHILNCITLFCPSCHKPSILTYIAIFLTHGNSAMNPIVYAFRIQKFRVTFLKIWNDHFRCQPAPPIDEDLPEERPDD

Adenosine receptor A1 [2] = molecular target: T3, Adenosine receptor A1 (Rattus norvegicus, UniProt P25099); assay: Displacement of [3H]DPCPX from adenosine A1 receptor in rat cerebral cortex
T3 sequence (P25099 whole entry): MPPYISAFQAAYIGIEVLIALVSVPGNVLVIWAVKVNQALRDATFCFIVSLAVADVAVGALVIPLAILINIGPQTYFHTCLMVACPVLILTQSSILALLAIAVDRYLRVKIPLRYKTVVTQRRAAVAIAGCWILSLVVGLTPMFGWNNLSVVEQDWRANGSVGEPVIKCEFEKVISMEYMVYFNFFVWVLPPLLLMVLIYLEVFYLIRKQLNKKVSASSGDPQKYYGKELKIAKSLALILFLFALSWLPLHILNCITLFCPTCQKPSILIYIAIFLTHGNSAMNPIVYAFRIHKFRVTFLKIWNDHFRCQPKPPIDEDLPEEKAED
Summary of the method: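 Rat brain membranes (cerebral cortex for A1, striatum for A2A) homogenized in 10 mM EDTA/10 mM Na-HEPES pH 7.4 with protease inhibitors, washed, stored at -80 °C. 40-70 µg protein incubated in triplicate with radioligand plus seven competitor concentrations in HEPES/EDTA buffer with 2 units/mL adenosine deaminase, 2.5 h, 21 °C. A1: [3H]DPCPX 2 nM, nonspecific with 10 µM NECA; A2A: [3H]ZM241385 0.5-1.2 nM, nonspecific with 10 µM XAC. GF/C filtration; single-site fit, Cheng-Prusoff Ki.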

Row | Compound | pKi (Adenosine receptor A3) | pKi (Adenosine receptor A1 [1]) | pKi (Adenosine receptor A1 [2])
1 | CCCn1c2nc(C34CCC(O)(CC3)CC4)nc-2c2n(c1=O)C[C@@H](C(C)C)N2 [(R)-2-(4-hydroxybicyclo[2.2.2]octan-1-yl)-8-isopropyl-4-propyl-7,8-dihydro-1H-imidazo[1,2-g]purin-5(4H)-one] | < 5.00 | 7.46 | –
2 | CCCn1c2nc(C34CCC(O)(CC3)CC4)nc-2c2n(c1=O)CC[C@@H](C)N2 [(R)-2-(4-hydroxybicyclo[2.2.2]octan-1-yl)-9-methyl-4-propyl-8,9-dihydropyrimido[1,2-g]purin-5(1H,4H,7H)-one] | – | – | < 6.60
3 | CCCn1c2nc(C34CCC(CCC(=O)O)(CC3)CC4)nc-2c2n(c1=O)C[C@@H](C(C)C)N2 [(R)-3-(4-(8-isopropyl-5-oxo-4-propyl-4,5,7,8-tetrahydro-1H-imidazo[1,2-g]purin-2-yl)bicyclo[2.2.2]octan-1-yl)propanoic acid] | < 5.00 | – | –
4 | CCCn1c2nc(C34CCC(O)(CC3)CC4)nc-2c2n(c1=O)C[C@@H](CC)N2 [(R)-8-ethyl-2-(4-hydroxybicyclo[2.2.2]octan-1-yl)-4-propyl-7,8-dihydro-1H-imidazo[1,2-g]purin-5(4H)-one] | < 5.00 | – | –
5 | CCCn1c2nc(C34CCC(O)(CC3)CC4)nc-2c2n(c1=O)CC[C@@H](CC)N2 [(R)-9-ethyl-2-(4-hydroxybicyclo[2.2.2]octan-1-yl)-4-propyl-8,9-dihydropyrimido[1,2-g]purin-5(1H,4H,7H)-one] | – | – | < 6.60
6 | CCCn1c2nc(C34CCC(O)(CC3)CC4)nc-2c2n(c1=O)C[C@H](CC)N2 [(S)-8-ethyl-2-(4-hydroxybicyclo[2.2.2]octan-1-yl)-4-propyl-7,8-dihydro-1H-imidazo[1,2-g]purin-5(4H)-one] | – | – | < 7.00
